Screens from PubChem BioAssay.
KCNQ1 block: inhibitors of human KCNQ1 potassium channel; P51787; CHO-K1 KCNQ1, FluxOR thallium flux fluorescence; stronger effect = higher value; B-score at 10 µM; hit rate 1.3% among 310,000; AID 2642;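 active means compounds whose thallium flux B-score, printed positive for inhibition, exceeds three library SD while starting fluorescence stays within three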;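 further: channel opened by potassium depolarization with thallium stimulus after 20 min compound exposure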
hERG rescue: hERG (human) protection from proarrhythmic block; CHO-hERG, FluxOR thallium flux, dofetilide IC70 present; activation (rescue from dofetilide block), less the hit threshold, % at 10 µM; hit rate 0.51% among 310,000; AID 1511; Q12809;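 active means activation above the mean of controls blocked by dofetilide plus 5 SD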;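 further: thallium influx through hERG after potassium depolarization seen as dye fluorescence rise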
Target sequence (Q12809 whole entry, looked up): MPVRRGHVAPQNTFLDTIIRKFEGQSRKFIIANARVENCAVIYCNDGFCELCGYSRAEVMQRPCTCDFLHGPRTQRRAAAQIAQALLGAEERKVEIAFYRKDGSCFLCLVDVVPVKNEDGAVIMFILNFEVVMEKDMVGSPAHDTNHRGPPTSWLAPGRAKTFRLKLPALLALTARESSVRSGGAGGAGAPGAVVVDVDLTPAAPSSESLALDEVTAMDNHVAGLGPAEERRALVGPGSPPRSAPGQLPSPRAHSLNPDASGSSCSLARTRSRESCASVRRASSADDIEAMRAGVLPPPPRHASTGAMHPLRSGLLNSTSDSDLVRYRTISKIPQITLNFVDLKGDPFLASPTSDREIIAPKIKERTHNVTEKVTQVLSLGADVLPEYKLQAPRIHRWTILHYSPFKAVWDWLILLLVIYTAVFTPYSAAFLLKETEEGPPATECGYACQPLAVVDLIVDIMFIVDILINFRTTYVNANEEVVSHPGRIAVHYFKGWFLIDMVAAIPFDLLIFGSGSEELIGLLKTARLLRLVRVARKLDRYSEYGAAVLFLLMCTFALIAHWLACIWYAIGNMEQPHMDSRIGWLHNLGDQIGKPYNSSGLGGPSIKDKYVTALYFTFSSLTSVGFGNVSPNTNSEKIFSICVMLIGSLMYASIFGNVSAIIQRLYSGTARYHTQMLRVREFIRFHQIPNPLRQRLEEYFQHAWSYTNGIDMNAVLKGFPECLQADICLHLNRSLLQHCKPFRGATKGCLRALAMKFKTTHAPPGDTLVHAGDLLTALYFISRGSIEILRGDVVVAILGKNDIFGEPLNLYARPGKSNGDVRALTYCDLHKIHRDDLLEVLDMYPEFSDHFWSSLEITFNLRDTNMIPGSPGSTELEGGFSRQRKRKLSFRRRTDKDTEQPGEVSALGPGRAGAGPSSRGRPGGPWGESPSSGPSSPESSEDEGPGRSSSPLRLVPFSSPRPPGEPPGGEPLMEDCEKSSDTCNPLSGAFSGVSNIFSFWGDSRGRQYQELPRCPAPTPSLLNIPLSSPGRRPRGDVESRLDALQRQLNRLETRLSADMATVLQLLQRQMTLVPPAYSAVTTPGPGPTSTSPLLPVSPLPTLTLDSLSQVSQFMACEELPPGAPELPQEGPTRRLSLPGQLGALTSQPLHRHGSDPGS
KCNK3 inh: human KCNK3 channel inhibition, primary screen; B-score at 10 µM; O14649; CHO-KCNK3 thallium flux, FluxOR fluorescence; stronger effect = lower value; hit rate 0.84% among 340,000; AID 602410;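 active means B-score under library mean minus 4 SD, starting fluorescence ratio at most library mean plus 5 SD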;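 further: more negative B-score means stronger inhibition of thallium flux through KCNK3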
KCNQ1 act: human KCNQ1 channel potentiation or activation; P51787; CHO-K1 KCNQ1, thallium flux FluxOR fluorescence; stronger effect = higher value; B-score at 10 µM; hit rate 0.35% among 310,000;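 active means fluorescence ratio B-score, a plate-corrected score, at least three library SD, with initial intensity B-score within 5 SD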
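Assay system: stable KCNQ1 CHO-K1 line; medium: assay buffer, equal DMSO in all wells; timing: 90 min dye loading and 20 min compound exposure, both at room temperature; technique: kinetic FluxOR thallium fluorescence, 10-s 1-Hz baseline, 110-s post-stimulus read; read-out basis: B score of baseline-normalized fluorescence ratio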
KCNK9 inh: blocks the human KCNK9 two-pore domain potassium channel. B-score at 10 µM. Q9NPC2. AID 488922. hit rate 1.2% among 310,000. HEK293 KCNK9, FluxOR thallium flux fluorescence; stronger effect = lower value;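 active means ratio B-score over 3 SD below the library mean, with starting fluorescence within 5 SD of its mean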;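 further: negative B-score means less thallium flux so channel inhibition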
Starred values were filed as active, the others as inactive; i = inactive; x = no result shown. This is a sample that favours compounds with a hit; in the whole collection about 3.1% have one here.

SMILES	KCNQ1 block	hERG rescue	KCNK3 inh	KCNQ1 act	KCNK9 inh
CC(=O)N/C(=C/c1ccc2c(c1)OCO2)C(=O)O	i	-7.7	i	9*	i
Cc1ccc(C(=O)Nc2nc3ccccc3c(=O)s2)cc1	i	23.1*	i	35*	i
COc1cccc(/C=C(/C(=O)OCC(=O)NC2CCCCCCC2)c2ccccc2)c1	10*	-25.4	i	i	-9.87*
C=CCn1c(OCc2ccccc2)n[nH]c1=S	i	-5.7	i	i	i
Cc1ccc(S(=O)(=O)c2c(N)n(Cc3ccco3)c3nc4ccccc4nc23)cc1C	14*	-11.3	i	i	i
CC(/C=C1\SC(=S)N(CC(=O)O)C1=O)=C\c1ccccc1	i	-4.6	i	i	i
COC(=O)c1ccc(NN=Nc2ccc(C)cc2)cc1	i	5.1*	i	i	i
CN1CCN(c2nc(-c3cccs3)cc(C(F)(F)F)n2)CC1	i	-0.2	i	10*	i
CCC1=NN(C(=O)COc2ccccc2)C(O)(c2ccncc2)C1 (configuration not stated)	i	-1.0	i	i	i
COc1cc(OC)cc(C(=O)NC(=S)NNC(=O)[C@H]2C[C@@H]2c2ccccc2)c1	i	-17.8	i	15*	i
Cc1ccc(S(=O)(=O)N(C)C)cc1NC(=S)Nc1cccc2ccccc12	i	-5.1	i	i	-7.13*
CN(C(=O)c1cccc(NC(=O)Cc2ccc(NC(=O)C3CCCN(C(=O)c4ccccc4)C3)cc2)c1)C1CCCCC1 (configuration not stated)	x	x	i	x	x
CN1CCN(c2ccc(C(CC(N)=O)NC(=O)Cc3cccc4ccccc34)cc2[N+](=O)[O-])CC1 (configuration not stated)	i	-4.1	i	i	i
NNC(=O)c1nc(-c2ccccc2)cc(-c2ccccc2)n1	i	-11.9	i	i	i
Cc1ccc(NC(=O)CSC(N)=O)cc1Cl	i	-4.6	i	i	-13.5*
Clc1ccc(OCCn2ccnc2)c2ccccc12	6*	-18.8	i	i	i
CC(C)NC(=O)Nc1n[nH]c(Nc2ccc(Cl)cc2)n1	i	5.3*	i	i	i
C=CCn1c(O)c(N=NC(=S)Nc2ccccc2F)c2ccccc21	i	102.4*	i	48*	i
O=[N+]([O-])c1cccc(-c2cnc3ccccc3n2)c1	i	-9.4	i	i	i
CCOC(=O)NN1C(=O)c2ccccc2NC1c1ccc(OC)c(OC)c1 (configuration not stated)	i	-14.3	i	i	i
Cn1nc(C(F)(F)F)c(/C=N/OC(=O)c2ccccc2)c1SCc1ccc(Cl)cc1	i	-15.7	i	i	i
CCn1c(=O)c2cc(C(=O)N(C)c3cc(C)ccc3OC)sc2c2ccccc21	i	-13.4	i	i	-15.3*
CC(CCc1ccccc1)NC(=O)COC(=O)c1cc(NS(=O)(=O)c2ccc(Cl)c([N+](=O)[O-])c2)ccc1O (configuration not stated)	6*	-15.2	i	i	i
CC(C)c1ccc2c(c1)CCC1C(C)(CN)CCCC21C (configuration not stated)	9*	-12.0	i	i	i
CC1CCC(C(C)C)C(OC(=O)C[n+]2cc(-c3ccc(Cl)cc3)n3c2CCCCC3)C1 (configuration not stated)	6*	-25.4	-9.79*	i	i
SMILES	KCNQ1 block	hERG rescue	KCNK3 inh	KCNQ1 act	KCNK9 inh
C=CCn1c(O)c(N=NC(=S)Nc2ccccc2F)c2cc(S(=O)(=O)N3CCOCC3)ccc21	i	5.9*	i	10*	i
C/C(=N\NC(=O)c1ccccc1OCCOc1ccccc1)c1ccccc1F	x	x	-10.5*	x	x
COc1cc(C)c(C(C)C)cc1S(=O)(=O)NC1CC(C)(C)NC(C)(C)C1	i	5.7*	i	i	i
COc1cc(OC)c(C2CC(=O)N3CN(C)CSC3=C2C#N)cc1OC (configuration not stated)	i	-4.5	i	i	i
O=[N+]([O-])/C=C/c1cc2ccccc2[nH]1	6*	-9.4	i	i	i
CC(C)(C)C(=O)c1no[n+]([O-])c1/C(=N/O)C(C)(C)C	6*	-10.2	i	i	i
Cc1nc(N2CCCCC2)c2c(C)c(C(=O)Nc3ccccc3C(F)(F)F)sc2n1	i	-2.5	i	i	i
CCOc1cc([N+](=O)[O-])cc2c1C(=O)Nc1ccccc1O2	i	-12.4	i	i	i
CC(C)(C)OC(=O)[C@H]1[C@H](c2ccc([N+](=O)[O-])cc2)C2(C(=O)c3ccccc3C2=O)C2c3ccccc3C=NN21 (some centres not stated)	i	-8.9	i	i	i
O=C(Nc1ccc(C(=O)O)cc1)/C(=C\c1ccc2c(c1)OCO2)NC(=O)c1ccc(Br)cc1	i	-4.8	i	10*	i
O=C(CCn1c(=O)oc2ccccc21)Nc1nc2ccccc2s1	i	-11.3	i	i	-7.24*
CCCN(CCC)S(=O)(=O)c1ccc(C(=O)OCCN2C(=O)c3cccc4c(N5CCOCC5)ccc(c34)C2=O)cc1	10*	-17.9	i	i	i
CC(C)C[C@@H](CO)N1CCN(CC(C)C)CCC1=O	i	5.7*	i	i	i
FC(F)(F)c1cccc(NC(=S)Nc2ccc(Cl)cc2Cl)c1	i	-11.9	i	i	i
CCOC(=O)c1nn(-c2cccc(Cl)c2)c2nc(Nc3ccccc3)cc(=O)n12	i	-6.4	i	i	i
CCN(CC(=O)Nc1c(F)cccc1F)C(=O)c1ccc(C(F)(F)F)cc1	i	-1.4	i	i	-7.89*
CCCCn1c(NC(=O)c2ccc(Br)o2)c(S(=O)(=O)c2ccccc2)c2nc3ccccc3nc21	12*	-17.1	i	i	i
Oc1ccc(/C=N/N(c2ccccc2)c2ccccc2)cc1O	6*	-14.7	i	i	i
C=CCOC(=O)/C(=C/c1cccc2ccccc12)NC(=O)c1ccccc1	i	-7.8	i	i	i
CN(C)C1=NCCN1CCC1CCCCC1	x	x	i	x	x
COc1cc(CNC2CCCCCC2)cc(OC)c1OC	i	-8.9	i	i	i
O=C(N/C(=C/c1ccc2c(c1)OCO2)C(=O)N1CCOCC1)c1cccs1	i	8.2*	i	i	i
COc1cc(OC)cc(-c2nc3ccccc3c(=O)n2OC(=O)c2ccc(C)c(C)c2)c1	7*	-3.5	i	i	i
CCNC(=O)c1c(NC(=O)c2cc(-c3cc(C)cc(C)c3O)n[nH]2)sc2c1CCCC2	x	x	i	x	x
CCOc1cc(N2CCOCC2)c(OCC)cc1NC(=O)Cn1nc(C)c([N+](=O)[O-])c1C	i	8.3*	i	i	i
COc1ccc(-c2csc(NC(=S)NC(=O)c3cccs3)n2)cc1OC	i	-0.1	i	11*	-7.9*
Cc1ccc(C(=O)N/N=C/c2ccc(-c3ccc(Br)cc3[N+](=O)[O-])o2)o1	7*	-19.0	i	i	i
Cc1cc(NS(=O)(=O)c2ccc(NC(=O)c3cc4cc(Br)ccc4oc3=O)cc2)no1	i	-5.1	i	i	i
